Source: ChEMBL document CHEMBL3526053, “Species-dependent uptake of glycylsarcosine but not oseltamivir in Pichia pastoris expressing the rat, mouse, and human intestinal peptide transporter PEPT1” (Drug Metab Dispos, 2012)

Experiments:
Assay type in all cases: ADME
[1] = molecular target: T1, Solute carrier family 15 member 1 (Mus musculus, UniProt Q9JIP7); experiment: Drug uptake in Pichia pastoris GS115 expressing mouse recombinant PEPT1 at 5 uM after 30s by dual-channel liquid scintillation counting analysis in presence of cephalothin relative to control; details: 0.5 min
T1 sequence (Q9JIP7 whole entry): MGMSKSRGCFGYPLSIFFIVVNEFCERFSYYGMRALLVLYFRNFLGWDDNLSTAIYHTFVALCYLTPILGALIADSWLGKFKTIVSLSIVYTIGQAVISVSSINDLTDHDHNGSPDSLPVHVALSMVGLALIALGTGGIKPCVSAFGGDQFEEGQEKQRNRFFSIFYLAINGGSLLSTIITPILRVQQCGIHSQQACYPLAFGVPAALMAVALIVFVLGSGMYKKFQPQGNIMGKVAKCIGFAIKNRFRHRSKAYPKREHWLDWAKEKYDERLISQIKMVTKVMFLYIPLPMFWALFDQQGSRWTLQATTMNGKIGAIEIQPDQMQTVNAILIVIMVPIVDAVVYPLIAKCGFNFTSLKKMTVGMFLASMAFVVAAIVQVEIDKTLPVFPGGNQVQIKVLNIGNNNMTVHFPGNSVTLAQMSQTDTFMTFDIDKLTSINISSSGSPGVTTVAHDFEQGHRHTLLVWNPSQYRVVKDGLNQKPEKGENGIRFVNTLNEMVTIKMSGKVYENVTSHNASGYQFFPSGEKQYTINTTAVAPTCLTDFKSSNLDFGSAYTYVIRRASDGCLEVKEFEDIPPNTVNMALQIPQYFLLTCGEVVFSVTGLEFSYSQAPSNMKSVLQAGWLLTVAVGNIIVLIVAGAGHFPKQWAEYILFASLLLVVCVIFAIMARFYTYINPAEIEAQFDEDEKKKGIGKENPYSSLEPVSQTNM
Summary of the method: (§1)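 [3H]GlySar 5.0 µM final, 30-s uptake at 24°C in 100 mM potassium phosphate pH 6.5, with or without a potential inhibitor at 10 mM. Cells are methanol-induced transformants. Values are vector-subtracted and expressed as percent of buffer control. Mean ± SE (n=3). ANOVA with Dunnett's test.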

[2] = molecular target: T2, Solute carrier family 15 member 1 (Rattus norvegicus, UniProt P51574); experiment: Drug uptake in Pichia pastoris GS115 expressing rat recombinant PEPT1 at 5 uM after 30s by dual-channel liquid scintillation counting analysis in presence of GlyPro relative to control; details: in vivo, 0.5 min; summary of the method: as §1
T2 sequence (P51574 whole entry): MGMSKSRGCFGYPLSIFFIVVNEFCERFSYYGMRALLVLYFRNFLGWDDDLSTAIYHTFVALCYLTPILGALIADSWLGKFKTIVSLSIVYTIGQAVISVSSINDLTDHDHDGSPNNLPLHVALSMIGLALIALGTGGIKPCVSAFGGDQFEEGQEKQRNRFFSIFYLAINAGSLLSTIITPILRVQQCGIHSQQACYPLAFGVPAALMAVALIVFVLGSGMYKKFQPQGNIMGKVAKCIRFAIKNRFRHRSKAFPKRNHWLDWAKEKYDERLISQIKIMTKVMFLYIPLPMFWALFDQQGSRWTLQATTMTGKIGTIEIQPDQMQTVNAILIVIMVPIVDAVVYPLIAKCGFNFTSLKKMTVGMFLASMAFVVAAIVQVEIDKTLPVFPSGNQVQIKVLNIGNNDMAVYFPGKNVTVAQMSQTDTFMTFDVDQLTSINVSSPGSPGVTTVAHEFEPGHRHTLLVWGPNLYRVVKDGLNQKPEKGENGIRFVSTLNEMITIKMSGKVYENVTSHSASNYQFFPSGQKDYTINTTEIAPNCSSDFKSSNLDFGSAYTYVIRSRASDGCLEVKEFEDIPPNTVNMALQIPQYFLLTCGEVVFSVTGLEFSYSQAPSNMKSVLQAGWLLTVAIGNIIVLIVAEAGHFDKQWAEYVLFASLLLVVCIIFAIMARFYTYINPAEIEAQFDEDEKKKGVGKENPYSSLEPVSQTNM

[3] = molecular target: T3, PEPT1 (Rattus norvegicus, UniProt P51574); experiment: Drug uptake in Pichia pastoris GS115 expressing rat recombinant PEPT1 at 5 uM after 30s by dual-channel liquid scintillation counting analysis relative to vector control; details: read-out: FC
T3 sequence (P51574 whole entry): T2 sequence (P51574 whole entry)
Summary of the method: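 Rat PEPT1 and vector-only (pPIC3.5K) GS115 yeast, methanol-induced 20-24 hr. Cells were washed and concentrated tenfold in 100 mM phosphate buffer pH 6.5. [3H]GlySar or [14C]oseltamivir final 5.0 µM, 24°C, 30 sec and 5 min. Nonspecific binding was measured at 0°C and zero time. Uptake is given as pmol/OD600 by scintillation counting. Mean ± SE, n=6.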

[4] = molecular target: T4, PEPT1 (Mus musculus, UniProt Q9JIP7); experiment: Drug uptake in Pichia pastoris GS115 expressing mouse recombinant PEPT1 at 5 uM after 30 mins by dual-channel liquid scintillation counting analysis relative to vector control; details: read-out: FC
T4 sequence (Q9JIP7 whole entry): T1 sequence (Q9JIP7 whole entry)
Summary of the method: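 5.0 µM radiolabelled substrate ([3H]GlySar or [14C]oseltamivir) is incubated 30 min at 24°C with induced transformants in 100 mM potassium phosphate pH 6.5. Cell-associated radioactivity is counted by scintillation after standing 24 h and normalised to OD600. Results are compared with pPIC3.5K vector-alone cells. Mean ± SE (n=6).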

[5] = molecular target: T5, PEPT1 (Homo sapiens, UniProt P46059); experiment: Drug uptake in Pichia pastoris GS115 expressing human recombinant PEPT1 at 5 uM after 30s by dual-channel liquid scintillation counting analysis relative to vector control; details: read-out: FC
T5 sequence (P46059 whole entry): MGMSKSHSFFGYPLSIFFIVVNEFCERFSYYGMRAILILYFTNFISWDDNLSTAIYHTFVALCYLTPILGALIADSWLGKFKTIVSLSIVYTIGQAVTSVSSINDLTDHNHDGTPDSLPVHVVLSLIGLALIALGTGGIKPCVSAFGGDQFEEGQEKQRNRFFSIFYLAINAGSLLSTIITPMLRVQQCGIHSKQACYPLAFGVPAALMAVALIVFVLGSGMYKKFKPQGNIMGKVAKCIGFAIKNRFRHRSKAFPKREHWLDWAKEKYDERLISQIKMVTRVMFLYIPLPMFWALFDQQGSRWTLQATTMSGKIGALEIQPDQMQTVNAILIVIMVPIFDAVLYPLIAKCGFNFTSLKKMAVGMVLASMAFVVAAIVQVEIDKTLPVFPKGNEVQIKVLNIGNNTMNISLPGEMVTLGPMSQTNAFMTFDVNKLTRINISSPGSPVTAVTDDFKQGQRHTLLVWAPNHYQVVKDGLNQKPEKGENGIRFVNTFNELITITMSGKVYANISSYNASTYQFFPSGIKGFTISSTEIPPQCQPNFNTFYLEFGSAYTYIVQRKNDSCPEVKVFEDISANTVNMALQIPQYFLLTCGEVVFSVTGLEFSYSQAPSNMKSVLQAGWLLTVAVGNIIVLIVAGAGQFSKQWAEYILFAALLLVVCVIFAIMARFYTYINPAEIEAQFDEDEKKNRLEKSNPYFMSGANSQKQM
Summary of the method: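 5.0 µM radiolabelled substrate uptake for 30 s at 24°C in pH 6.5 phosphate buffer by induced transformants. Radioactivity is counted by liquid scintillation and normalised to OD600. Results are compared with pPIC3.5K vector-alone cells. Mean ± SE (n=6).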

A Drug uptake [1] of 85%, a Drug uptake [2] of 0.6% and an uptake ratio at 0.5 min, 5 µM [3] of 136 were found for [3H]C(C(=O)O)N(C)C(=O)CN (stereo not given) in this work. The uptake ratio at 0.5 h, 5 µM [4] was 100 and the uptake ratio at 0.5 min, 5 µM [5] was 23.
